ChEMBL document CHEMBL5344432, “Identification of a Dual Autophagy and REV-ERB Inhibitor with in Vivo Anticancer Efficacy” (J Med Chem, 2024)
Converted amounts (≈) assume the structure as drawn.

Key:
BT-474 = experiment: Cytotoxicity against human BT-474 cells; format: functional
How it was run: (§1)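 BT-474 breast cancer cells and nontumorigenic HMECs treated 48 h with concentrations up to 30 μM. CC50 derived from concentration–response viability plots. Values >30 μM assigned when viability fell by less than 50% of vehicle at 30 μM. Mean ± SEM, n ≥ 3.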

[1] = (§2) Cytotoxicity against HMECs; format: toxicity, cell-based, HMEC; details: human, HMEC cells; how it was run: as §1
[2] = Aqueous kinetic solubility of the compound in PBS at pH 7.4 at 250 uM incubated for 24 hrs by UPLC/MS analysis; format: physicochemical; details: read-out: Kinetic_solubility
How it was run: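 Kinetic solubility measured in phosphate-buffered saline, pH 7.4. Mean of at least two independent experiments, each run in two technical replicates.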

[3] = Metabolic stability in mouse liver microsomes assessed as half life preincubated for 15 mins followed by NADPH addition and measured after 1 to 2 hrs by LC-MS/MS analysis; format: ADME, Microsome; details: time 75-135 min; for half-life: liver microsomes; for t1/2: microsomes
How it was run: (§3)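 Microsomal stability assessed in mouse, human, rat or dog liver microsomes with NADPH cofactor. Half-life and percent parent remaining at 60 and 120 min reported. Mean of at least two independent experiments, each in two technical replicates.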

[4] = Metabolic stability in mouse liver microsomes assessed as parent compound remaining preincubated for 15 mins followed by NADPH addition and measured after 1 hr by LC-MS/MS analysis; format: ADME, Microsome; details: time 75 min, read-out: Stability; how it was run: as §3
[5] = Metabolic stability in mouse liver microsomes assessed as parent compound remaining preincubated for 15 mins followed by NADPH addition and measured after 2 hrs by LC-MS/MS analysis; format: ADME, Microsome; details: time 135 min, read-out: Stability; how it was run: as §3
[6] = Metabolic stability in human liver microsomes assessed as half life preincubated for 15 mins followed by NADPH addition and measured after 1 to 2 hrs by LC-MS/MS analysis; format: ADME, Microsome; details: time 75-135 min; for half-life: liver microsomes; how it was run: as §3
[7] = Metabolic stability in human liver microsomes assessed as parent compound remaining preincubated for 15 mins followed by NADPH addition and measured after 1 hr by LC-MS/MS analysis; format: ADME, Microsome; details: time 75 min, read-out: Stability; how it was run: as §3
[8] = Metabolic stability in human liver microsomes assessed as parent compound remaining preincubated for 15 mins followed by NADPH addition and measured after 2 hrs by LC-MS/MS analysis; format: ADME, Microsome; details: time 135 min, read-out: Stability; how it was run: as §3
[9] = Metabolic stability in mouse liver microsomes assessed as half life preincubated for 15 mins followed by UDPGA addition and measured after 2 hrs by LC-MS/MS analysis; format: ADME, Microsome; details: time 135 min
How it was run: (§4)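 Mouse and human liver microsomes incubated with UDPGA cofactor. Half-life and percent parent remaining at 120 min reported. Mean of at least two independent experiments, each in two technical replicates.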

[10] = Metabolic stability in human liver microsomes assessed as parent compound remaining preincubated for 15 mins followed by UDPGA addition and measured after 2 hrs by LC-MS/MS analysis; format: ADME, Microsome; details: time 135 min, read-out: Stability; how it was run: as §4
[11] = Metabolic stability in mouse liver microsomes assessed as half-life preincubated for 15 mins followed by UDPGA addition and measured after 2 hrs by LC-MS/MS analysis
[12] = Metabolic stability in human liver microsomes assessed as percent compound remaining preincubated for 15 mins followed by UDPGA addition and measured after 2 hrs by LC-MS/MS analysis
HMEC = experiment: as §2; format: toxicity, cell-based; details: human, hmec; how it was run: as §1

| SMILES | CC50 (BT-474) [µM] | CC50 [1] [µM] | solubility kinetic at 24 h, 250 µM [2] [µM] | half-life [3] [h] | t1/2 [3] [h] | remaining at 1 h [4] [%] | remaining at 2 h [5] [%] | half-life [6] [h] | remaining at 1 h [7] [%] | remaining at 2 h [8] [%] | half-life [9] [h] | remaining at 2 h [10] [%] | t1/2 at 2 h [11] [h] | percent compound remaining at 2 h [12] [%] | CC50 (HMEC) [µM] | t1/2 ([6]; microsomes) [h] |
| --- | --- | --- | --- | --- | --- | --- | --- | --- | --- | --- | --- | --- | --- | --- | --- | --- |
| CN1CCC(Cc2cccc(CNC3(c4ccc(F)cc4)CCCC3)c2)C(F)(F)C1 (racemic) | 21.9 | > 30 | 41 (≈ 17.1 µg/mL) | < 0.0833 | – | – | – | – | – | – | – | – | – | – | – | – |
| CN1CCC(Cc2cc(CNC3(c4ccc(F)c(F)c4)CCCC3)ccc2F)CC1 | 3.52 | > 30 | 231 (≈ 96.2 µg/mL) | – | 0.967 | 48 | 21 | > 2 | 77 | 56 | – | – | – | – | – | – |
| CN1CCC(Cc2cccc(CNC3(c4ccc(F)c(F)c4)CCCC3)c2)CC1 | 5.1 | > 30 | 245 (≈ 97.6 µg/mL) | – | 1.17 | 56 | 31 | > 2 | 75 | 53 | > 2 | > 95 | > 2 | – | – | – |
| CN1CCC(Cc2ccc(F)c(CNC3(c4ccc(F)cc4)CCCC3)c2)CC1 | 5.45 | > 30 | 246 (≈ 98 µg/mL) | – | 1.78 | 68 | 46 | > 2 | 75 | 53 | > 2 | 95 | > 2 | 95 | – | – |
| CN1CCC(Cc2cccc(CNC3(c4ccc(F)cc4)CCCC3)c2)CC1(C)C (racemic) | 6.46 | > 30 | 239 (≈ 97.7 µg/mL) | > 1 | – | 58 | – | – | – | – | – | – | – | – | – | – |
| CN1CC(Cc2cccc(CNC3(c4ccc(F)cc4)CCCC3)c2)C1 | 13.4 | > 30 | > 250 | > 1 | – | 63 | – | – | – | – | – | – | – | – | – | – |
| CN1CCC(Cc2cccc(CNC3(c4ccc(F)cc4Cl)CCCC3)c2)CC1 | 4.25 | – | 220 (≈ 91.3 µg/mL) | – | 0.183 | – | – | – | – | – | – | – | – | – | 21 | – |
| CN1CCC(Cc2cccc(CNC3(c4ccc(F)c(O)c4)CCCC3)c2)CC1 | 11.7 | > 30 | > 250 | > 2 | – | 80 | 63 | > 2 | 84 | 71 | > 2 | > 95 | > 2 | 95 | – | – |
| COc1cc(C2(NCc3cccc(CC4CCN(C)CC4)c3)CCCC2)ccc1F | 3.65 | > 30 | 219 (≈ 89.9 µg/mL) | – | 1.52 | 62 | 40 | > 2 | 80 | 55 | > 2 | > 95 | > 2 | – | – | – |
| COc1cc(F)ccc1C1(NCc2cccc(CC3CCN(C)CC3)c2)CCCC1 | 6.99 | > 30 | 247 (≈ 101 µg/mL) | – | 1.63 | 64 | 42 | – | 70 | 50 | > 2 | > 95 | > 2 | – | – | 1.53 |
| CN1CCC(Cc2cc(CNC3(c4ccc(F)cc4)CCCC3)ccc2F)CC1 | 5.89 | > 30 | > 250 | – | 1.52 | 60 | 39 | > 2 | 84 | 71 | > 2 | 95 | > 2 | 95 | – | – |
| COc1cc(F)ccc1C1(NCc2ccc(F)c(CC3CCN(C)CC3)c2)CCCC1 | 6.88 | > 30 | > 250 | – | 1.15 | 55 | 31 | > 2 | 75 | 58 | > 2 | 95 | > 2 | – | – | – |
| CN1CCC(Cc2cc(CNC3(c4ccc(F)cc4)CCCC3)ccc2O)CC1 | 5.1 | > 30 | > 250 | – | 1.45 | 61 | 43 | > 2 | 83 | 63 | > 2 | 95 | > 2 | 95 | – | – |
| Fc1ccc(C2(NCc3cccc(CC4CCNCC4)c3)CCCC2)cc1 | 2.74 | > 30 | 248 (≈ 90.9 µg/mL) | > 2 | – | 85 | 71 | > 2 | 80 | 62 | > 2 | 95 | > 2 | 95 | – | – |
| CN1CCC(Cc2cccc(CNC3(c4ccc(F)cc4O)CCCC3)c2)CC1 | > 30 | > 30 | 27 (≈ 10.7 µg/mL) | – | 0.7 | 34 | 13 | – | – | – | > 2 | > 95 | > 2 | – | – | – |
| CN1CCC(Cc2cccc(CNC3(c4ccc(F)cc4F)CCCC3)c2)CC1 | 7.83 | > 30 | 209 (≈ 83.3 µg/mL) | < 0.5 | – | 19 | 5 | – | – | – | – | – | – | – | – | – |
| CN1CCC(Cc2cccc(CNC3(c4ccc(F)c(Cl)c4)CCCC3)c2)CC1 | 3.61 | – | 249 (≈ 103 µg/mL) | > 1 | – | 53 | – | – | – | – | – | – | – | – | 21.9 | – |
| CN1CCC(Cc2ccc(O)c(CNC3(c4ccc(F)cc4)CCCC3)c2)CC1 | 7.03 | > 30 | 246 (≈ 97.6 µg/mL) | – | 1.37 | – | – | > 2 | 74 | 54 | > 2 | 95 | > 2 | 95 | – | – |
